Assay results from ChEMBL document CHEMBL3576834, “Antipodal crambescin A2 homologues from the marine sponge Pseudaxinella reticulata. Antifungal structure-activity relationships” (2015).
In brackets after ≈: the same amount, converted by molar mass.

Legend:
Candida albicans = assay: Antifungal activity against Candida albicans ATCC 14503 after 48 hrs by microbroth dilution method; assay type: functional; details: ATCC 14503, 48 h
Outline: (§1)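 Microbroth dilution in Antibiotic Medium #3. Test agent in DMSO serially diluted 2-fold across 12 wells. Overnight yeast cultures diluted to OD 0.01−0.02 and added to the wells, final volume 200 μL. Incubated at 35 °C for 48 h, then growth read as OD at 600 nm.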

Cryptococcus gattii = assay: Antifungal activity against Cryptococcus neoformans var. gattii after 48 hrs by microbroth dilution method; assay type: functional, Cryptococcus bacillisporus; outline: as §1
Nakaseomyces glabratus = assay: Antifungal activity against Candida glabrata after 48 hrs by microbroth dilution method; assay type: functional; outline: as §1
Pichia kudriavzevii = assay: Antifungal activity against Candida krusei after 48 hrs by microbroth dilution method; assay type: functional; outline: as §1
Staphylococcus aureus = assay: Antibacterial activity against Staphylococcus aureus at 80 ug by disk diffusion method; assay type: functional; details: read-out: IZ

SMILES | MIC50 (Candida albicans) [µM] | MIC90 (Candida albicans) [µM] | MIC50 (Cryptococcus gattii) [µM] | MIC90 (Cryptococcus gattii) [µM] | MIC50 (Nakaseomyces glabratus) [µM] | MIC90 (Nakaseomyces glabratus) [µM] | MIC50 (Pichia kudriavzevii) [µM] | MIC90 (Pichia kudriavzevii) [µM] | zone of inhibition at 80 µg/disc (Staphylococcus aureus) [mm]
CCCCCCC[C@H]1NC(=N)N2CCCC2=C1C(=O)OCCCCNC(=N)N | 22 (≈ 8.64 µg/mL) | 32 (≈ 12.6 µg/mL) | 1.2 (≈ 0.471 µg/mL) | 2.3 (≈ 0.903 µg/mL) | – | – | – | – | –
CCCCCCCC[C@H]1NC(=N)N2CCCC2=C1C(=O)OCCCCNC(=N)N | 14 (≈ 5.69 µg/mL) | 26 (≈ 10.6 µg/mL) | 0.85 (≈ 0.346 µg/mL) | 2.2 (≈ 0.894 µg/mL) | – | – | – | – | –
CCCCC[C@H]1NC(=N)N2CCCC2=C1C(=O)OCCCCNC(=N)N | 39 (≈ 14.2 µg/mL) | 49 (≈ 17.9 µg/mL) | 2.5 (≈ 0.911 µg/mL) | 4.9 (≈ 1.79 µg/mL) | 17 (≈ 6.2 µg/mL) | 41 (≈ 14.9 µg/mL) | 34 (≈ 12.4 µg/mL) | 59 (≈ 21.5 µg/mL) | 8

Now those with a lower MIC50 (Candida albicans), led by results:

MIC50 (Candida albicans) [µM] | MIC90 (Candida albicans) [µM] | MIC50 (Cryptococcus gattii) [µM] | MIC90 (Cryptococcus gattii) [µM] | MIC50 (Nakaseomyces glabratus) [µM] | MIC90 (Nakaseomyces glabratus) [µM] | MIC50 (Pichia kudriavzevii) [µM] | MIC90 (Pichia kudriavzevii) [µM] | SMILES | zone of inhibition at 80 µg/disc (Staphylococcus aureus) [mm]
11 (≈ 4.63 µg/mL) | 22 (≈ 9.25 µg/mL) | 1.1 (≈ 0.463 µg/mL) | 2.6 (≈ 1.09 µg/mL) | 6.1 (≈ 2.57 µg/mL) | 27 (≈ 11.4 µg/mL) | 11 (≈ 4.63 µg/mL) | 24 (≈ 10.1 µg/mL) | CCCCCCCCC[C@H]1NC(=N)N2CCCC2=C1C(=O)OCCCCNC(=N)N | –
0.037 (≈ 0.0342 µg/mL) | 0.29 (≈ 0.268 µg/mL) | 0.055 (≈ 0.0508 µg/mL) | 0.12 (≈ 0.111 µg/mL) | 0.098 (≈ 0.0906 µg/mL) | 0.25 (≈ 0.231 µg/mL) | 0.17 (≈ 0.157 µg/mL) | 0.23 (≈ 0.213 µg/mL) | C[C@@H]1[C@H](O)[C@@H](C)/C=C/C=C/C=C/C=C/C=C/C=C/C=C/[C@H](O[C@@H]2O[C@H](C)[C@@H](O)[C@H](N)[C@@H]2O)C[C@@H]2O[C@](O)(C[C@@H](O)C[C@@H](O)[C@H](O)CC[C@@H](O)C[C@@H](O)CC(=O)O[C@H]1C)C[C@H](O)[C@H]2C(=O)O [AMPHOTERICIN B] | –
